# Compounds with a hit are over-represented: about 1.4% of the library has one in this group of screens.
# Vif inh: HIV Vif inhibition | HEK293T cells, Vif self-association by quenched fluorescence, imaging, 24 h | inhibition, % at 7.49 µM | hit rate 0.35% among 340,000; in the data active means inhibition above about 50%, passing the limit was not always enough
# T cell HTS: T cell immune modulators affecting CD8 T cell-vesicle binding. 2C CD8+ T cell-vesicle binding, flow cytometry; stronger effect = lower value. response (vesicle binding), % at 7 µM. hit rate 0.068% among 330,000. AID 2052;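 active means response, share of CD8 T cells binding vesicles, and their 90th percentile fluorescence all below set limits, cut at about 80% in these data, passing the limit was not always enough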;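 further: values below 100% mean blocked vesicle binding to the CD8+ T cells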
#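 Assay system: 2C TCR transgenic mouse naive CD8+ T cells, MACS-purified | Read-out: CD8+ gate FL2 mean fluorescence as % of same-row positive control | Signal: High-throughput flow cytometry with anti-B7-1 and anti-CD8 staining | Timing: Binding step 1.5 h, 37 °C, antibody labelling 20 min, ice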
# CASP6 VEID inh: inhibitors of human caspase-6; purified caspase-6, Z-VEID-R110 cleavage fluorescence; hit rate 0.53% among 350,000; inhibition, % at 12.5 µM; P55212;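 active means mean inhibition across replicates at least about 35%, with every replicate also reaching that limit, limit read from the data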;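 further: 0% = median of neutral control wells and 100% = no fluorescence left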
# Target sequence (P55212 24-179 limits assumed): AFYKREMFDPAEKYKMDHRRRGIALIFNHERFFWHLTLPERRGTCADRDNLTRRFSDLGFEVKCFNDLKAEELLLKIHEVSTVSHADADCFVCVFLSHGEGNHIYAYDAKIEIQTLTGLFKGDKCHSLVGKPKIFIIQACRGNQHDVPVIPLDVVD
# Target sequence (P55212 194-293 limits assumed): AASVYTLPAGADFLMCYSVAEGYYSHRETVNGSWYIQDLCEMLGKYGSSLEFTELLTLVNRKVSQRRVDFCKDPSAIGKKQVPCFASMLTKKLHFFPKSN
# Myeloid diff 2: promotes myeloid progenitor differentiation. ER-HoxA9 myeloid progenitors, lysozyme-GFP differentiation, flow cytometry. calls only at 10 µM. hit rate 1% among 360,000;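 active means normalized GFP-positive differentiation at or above the plate's own cutoff, the solvent-only control mean plus 3 SD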;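 further: cells exposed to compound for four days before flow analysis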
# Myeloid diff CP1: compounds promoting myeloid differentiation; calls only; shares compounds with Myeloid diff 2; hit rate 2% among 2,300; ER-HoxA9 myeloid progenitors, GFP/Mac1 double-positive flow;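 active means share of green or green-and-red cells above 9 and 9% in run 1 or 4 and 3% in run 2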
# GFP autofluor: flagged as fluorescent in myeloid differentiation counter-screen; fluorescence response, % (concentration not given with the values); AID 651707; ER-HoxA9 myeloid progenitors, no estrogen, GFP autofluorescence flow cytometry; vehicle wells 0%, positive control 100%; shares compounds with Myeloid diff 2; hit rate 7.4% among 2,300;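 active means over 5% cells positive for green fluorescent reporter, or over 2% positive for both it and APC stain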;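 further: range taken on the double positive population between DMSO and positive control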
# Active calls of the source: *; i = inactive; ? = inconclusive; / = not tested or not shown; + = active, no number.
SMILES,Vif inh,T cell HTS,CASP6 VEID inh,Myeloid diff 2,Myeloid diff CP1,GFP autofluor
COc1ccc(-c2sc(Nc3ccccc3)n[n+]2-c2ccc(F)cc2)c(C)c1C,0,i,-2,i,i,4.2*
O=C(NCCc1ccccc1)c1ccccc1NS(=O)(=O)N1CCCC1,-5,184,/,i,i,0
C[C@H]1CN([C@@H](C)CO)C(=O)Cc2cc(NC(=O)Cn3cnnn3)ccc2O[C@H]1CN(C)Cc1ccc(C(=O)Nc2ccccc2N)cc1,/,/,0,/,/,/
C[C@H](O)C#Cc1cnc2c(c1)C(=O)N([C@H](C)CO)C[C@@H](C)[C@H](CN(C)C(=O)Nc1ccc(C(F)(F)F)cc1)O2,10,/,2,i,i,0
Cc1ccc(S(=O)(=O)N(C)C)cc1NC(=S)NCCc1ccccn1,-3,404,/,i,i,0
COc1ccc(CN(C)C[C@H]2OCCCC[C@H](C)Oc3ccc(NC(=O)c4ccccc4)cc3C(=O)N([C@@H](C)CO)C[C@H]2C)cc1,/,/,-1,/,/,/
COc1ccc(C(=O)C[n+]2ccc(N(C)C)cc2)cc1,2,221,-8,i,i,0
CCc1ccc([C@@H]2CC=C(C(=O)O)[C@H](c3ccccc3)N2S(=O)(=O)c2ccc(C)cc2)cc1,-3,570,6,i,/,/
Cc1c(Cl)cccc1NC(=O)NN1CCN(C)CC1,11,339,-6,+,/,/
COc1ccc(C2CC(C(F)(F)F)n3nc(CO)c(Cl)c3N2)cc1OC (centres undefined),-12,564,/,i,/,/
CCOc1ccc(CN(C)CC(=O)Nc2cccc3ccccc23)cc1OC,-3,134,4,i,i,0
CCC1(c2ccccc2)NC(=O)N(CC(=O)Nc2cccc(C#N)c2)C1=O (centres undefined),0,559,/,+,i,0
O=C(NCCCn1ccnc1)C(=O)NC1CCCCC1,-5,194,-2,+,i,1
O=C(C[C@@H]1CC[C@H](NC(=O)CC2CC2)[C@@H](CO)O1)NCc1ccccc1,/,/,0,/,/,/
COCC(=O)N1C[C@H](C)[C@@H](OC)CN(C)C(=O)c2ccc(NC(=O)c3ccc(F)cc3)cc2OC[C@H]1C,/,/,-2,/,/,/
Nc1nc2ccccc2cc1C(=O)NCCCCc1ccccc1,/,/,/,i,i,0
Cc1ccc(N(C)S(=O)(=O)c2cccc(C(=O)Nc3ccc(N4CCOCC4)cc3)c2)cc1,-8,431,3,+,i,0
Cn1c(C(=O)NCCN2CCOCC2)cc2c(=O)n3ccccc3nc21,-5,292,-1,i,/,/
Cc1cccc(Cn2c(NCCO)nc3c2c(=O)n(C)c(=O)n3C)c1,-6,230,2,+,i,0
OCCN(Cc1ccccc1)Cc1ccc(F)c(F)c1,8,401,9,i,i,0
c1ccc(COc2ccc(OCCn3cncn3)cc2)cc1,/,0,/,i,i,0
O=C(O)c1ccc(CSc2nc3ccccc3c(=O)n2-c2ccccc2)cc1,27,176,2,i,/,/
CCCSC1=C(C#N)C(c2cc(OC)ccc2OC)CC(=O)N1 (centres undefined),/,i,-1,i,i,1
COC(=O)[C@@]1(Cc2ccc(F)cc2)[C@H]2C(CC(=O)C(=O)N3CCCC3)C(=O)C[C@H]2CN1C(=O)c1ccccc1 (some centres undefined),/,/,6,i,/,/
CN1OC[C@@H]2CN(C(=O)CCc3ccccc3)[C@H](c3cccc(Oc4ccccc4)c3)C[C@@H]21,-3,/,5,i,i,1
SMILES,Vif inh,T cell HTS,CASP6 VEID inh,Myeloid diff 2,Myeloid diff CP1,GFP autofluor
COC(=O)COc1ccc(S(=O)(=O)Nc2ccc3c(c2)OCO3)cc1Cl,3,356,/,+,i,0
O=C(COc1ccc(-n2cnnn2)cc1)Nc1ccc(F)cc1,-2,378,1,i,/,/
Cc1cc(/C=C2\SC(=S)N(C)C2=O)c(C)n1-c1cccc(O)c1,-8,414,-4,+,i,5
CCN1CCN(C(=O)c2cc(-c3cccnc3)nc3ccc(Br)cc23)CC1,7,348,0,i,/,/
N#Cc1cc(C#N)c(N2CCN(c3ccccn3)CC2)nc1N,-3,342,/,+,i,0
CCOc1ccccc1-n1c(SCC(N)=O)nnc1-c1ccccc1,-2,543,/,i,i,1
O=C(Nc1cccc(S(=O)(=O)N2CCCCC2)c1)c1ccc2c(=O)n3c(nc2c1)CCCCC3,-37,231,/,i,i,0
O=C(O)c1ccccc1Nc1cc(Cl)c2nonc2c1[N+](=O)[O-],1,215,3,i,/,/
CCOCCCNC(=O)Cc1c(C(=O)O)[nH]c2ccc(Cl)cc12,/,543,0,i,i,0
ClCCn1cnc2c(SCc3ccccc3Cl)ncnc21,3,/,0,i,i,4
CC(C)(C)OC(=O)C[C@@H]1C/C=C\C[C@H](CC(=O)N[C@H](CO)Cc2ccccc2)C(=O)N[C@@H](Cc2ccccc2)COC1=O,-3,248,-2,i,i,0
COCCNC(=O)C[C@H]1CC[C@@H]2[C@H](COC[C@H](O)CN2C(=O)Nc2ccccc2OC)O1,/,/,3,/,/,/
CCNc1ccc(S(=O)(=O)N(C)C)cc1NCC(=O)Nc1ccc(F)c(Cl)c1,-5,156,/,i,i,0
Cc1ccc(C(=O)O)cc1NC(=S)NC(=O)Cc1ccccc1,/,144,/,i,/,/
COc1ccc(NC(=O)/C(=C\c2ccco2)NC(=O)c2ccco2)cc1,-44,413,6,i,i,0
O=C(CCS(=O)(=O)c1ccc(Cl)cc1)Nc1nnc(-c2ccco2)o1,-5,344,0,+,i,0
CC(=O)N1CCc2c(sc(NC(=O)c3ccc([N+](=O)[O-])o3)c2C#N)C1,-5,/,38*,+,i,0
C[C@H]1CN([C@@H](C)CO)C(=O)c2cc(/C=C/c3ccccc3)cnc2O[C@@H]1CN(C)C(=O)c1ccccc1,/,/,-1,/,/,/
C[C@@H]1CCCCO[C@H](CN(C)C)[C@H](C)CN([C@H](C)CO)C(=O)c2cc(NC(=O)Nc3ccc(C(F)(F)F)cc3)ccc2O1,/,/,-1,/,/,/
COc1ccc(Nc2nc(N)nc(CN3CCN(c4ccc(F)cc4)CC3)n2)cc1,-6,124,/,i,i,0
COc1cccc(S(=O)(=O)Nc2ccc3c(c2)[C@@H]2C[C@@H](CC(=O)NCc4ccccc4F)O[C@H](CO)[C@@H]2O3)c1,/,/,-3,/,/,/
CCCCCSc1nncc(=O)[nH]1,4,317,/,+,i,1
CC1(C)CC(=O)C2=C(C1)N(Cc1ccco1)C(=O)C2(NC(=O)c1ccc(Cl)cc1Cl)C(F)(F)F (centres undefined),-5,223,/,i,/,/
COc1cc(/C=C2\SC(=O)N(CC(=O)Nc3ccccc3F)C2=O)cc(Cl)c1O,?,276,1,i,i,0
CCCCCNc1nc2sc3c(c2c(=O)n1-c1cccc(Cl)c1)CCN(C)C3,-1,419,-3,+,i,1

# Assay outcomes deposited in PubChem by several laboratories.
